From the M2OR odorant receptor database

biological target: T1, OR2J2 (Homo sapiens) (UniProt O76002); details: stereoisomer not certain
T1 sequence (whole entry): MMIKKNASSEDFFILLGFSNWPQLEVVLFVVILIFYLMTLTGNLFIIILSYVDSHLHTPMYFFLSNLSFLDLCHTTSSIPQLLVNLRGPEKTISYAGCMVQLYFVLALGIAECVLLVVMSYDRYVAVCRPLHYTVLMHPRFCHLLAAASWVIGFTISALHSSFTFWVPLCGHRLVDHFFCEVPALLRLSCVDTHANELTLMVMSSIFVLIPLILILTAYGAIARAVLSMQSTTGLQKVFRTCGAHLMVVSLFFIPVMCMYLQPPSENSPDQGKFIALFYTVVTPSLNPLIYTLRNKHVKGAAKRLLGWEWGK
Summary of the method: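 Each receptor–molecule pair is labelled responsive or non-responsive (inactive) according to whether the original authors judged the measured signal statistically different from baseline. The data were taken from the main text and supplementary material of published papers and checked for typos and inconsistencies. Assay methods differed by source, with transient luciferase assays in mammalian cell lines being common.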

SMILES	odorant receptor agonist call;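 note: active if original authors judged signal statistically different from baseline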
c1ccccc1	inactive
CCCCCCCC(=O)[O-].[H+]	inactive
CC(=O)OCc1ccccc1	inactive
C=C(C)C1CCC(C)C(=O)C1 (centres undefined)	inactive
CCCCCCO	inactive
CC(C)=CCCC(C)=CCO	inactive
CCCCC(C)=O	inactive
CCC(=O)C(=O)CC	inactive
CCCCOC(=O)C(C)OC(=O)CCC (centres undefined)	inactive
CCCCCCCCCS	inactive
CCCCCCCC(C)=O	inactive
CCCCCCCCO	active
CCCCCC=O	inactive
O=c1ccc2ccccc2o1	active
